Experiments:
Conditions in all cases: stereoisomer not certain
UniProt A2ATE5 = target: T1, UniProt A2ATE5
T1 sequence (whole entry): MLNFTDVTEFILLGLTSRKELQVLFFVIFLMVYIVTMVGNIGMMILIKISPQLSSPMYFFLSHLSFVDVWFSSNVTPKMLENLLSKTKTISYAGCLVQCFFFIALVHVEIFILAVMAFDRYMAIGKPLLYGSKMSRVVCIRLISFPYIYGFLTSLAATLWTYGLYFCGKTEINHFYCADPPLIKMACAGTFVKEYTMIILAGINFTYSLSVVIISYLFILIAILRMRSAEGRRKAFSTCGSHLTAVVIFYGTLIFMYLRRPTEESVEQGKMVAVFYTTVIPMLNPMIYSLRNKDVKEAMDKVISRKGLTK
Summary of the method: (§1)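 Each entry records the cell line, G-protein, co-transfected protein and tags used. Methods varied with the source, often transient luciferase assays in mammalian cell lines. A receptor–molecule pair is called responsive (active) if the original authors judged its signal statistically different from baseline and non-responsive (inactive) otherwise.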

UniProt A2AVB0 = target: T2, UniProt A2AVB0
T2 sequence (whole entry): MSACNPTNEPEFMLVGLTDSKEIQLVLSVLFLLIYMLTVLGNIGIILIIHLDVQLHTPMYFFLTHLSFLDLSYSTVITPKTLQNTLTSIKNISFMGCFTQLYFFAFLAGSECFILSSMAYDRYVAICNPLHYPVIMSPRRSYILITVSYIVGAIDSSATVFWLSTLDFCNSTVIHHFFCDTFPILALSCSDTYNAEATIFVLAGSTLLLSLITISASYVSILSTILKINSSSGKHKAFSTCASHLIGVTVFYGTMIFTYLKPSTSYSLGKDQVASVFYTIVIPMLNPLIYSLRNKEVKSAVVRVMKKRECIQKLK
Summary of the method: as §1

UniProt A2AVB5 = target: T3, UniProt A2AVB5
T3 sequence (whole entry): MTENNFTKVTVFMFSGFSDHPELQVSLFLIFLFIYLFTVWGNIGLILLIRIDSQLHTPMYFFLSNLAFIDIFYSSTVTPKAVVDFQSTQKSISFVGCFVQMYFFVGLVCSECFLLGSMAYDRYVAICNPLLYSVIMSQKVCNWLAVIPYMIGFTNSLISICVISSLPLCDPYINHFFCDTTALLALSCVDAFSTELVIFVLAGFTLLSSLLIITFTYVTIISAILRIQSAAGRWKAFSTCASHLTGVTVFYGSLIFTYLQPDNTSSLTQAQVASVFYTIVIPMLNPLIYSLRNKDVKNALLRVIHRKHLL
Summary of the method: as §1

UniProt B2RVX8 = target: T4, UniProt B2RVX8
T4 sequence (whole entry): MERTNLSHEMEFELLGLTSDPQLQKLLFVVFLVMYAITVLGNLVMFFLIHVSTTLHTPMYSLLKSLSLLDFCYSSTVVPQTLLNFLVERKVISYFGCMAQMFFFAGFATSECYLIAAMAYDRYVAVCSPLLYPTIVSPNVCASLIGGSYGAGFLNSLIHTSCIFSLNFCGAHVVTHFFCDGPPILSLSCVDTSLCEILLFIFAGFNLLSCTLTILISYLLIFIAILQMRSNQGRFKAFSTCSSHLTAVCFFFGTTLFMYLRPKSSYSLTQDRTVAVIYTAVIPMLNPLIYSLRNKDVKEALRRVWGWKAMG
Summary of the method: as §1

UniProt E9PVX1 = target: T5, UniProt E9PVX1
T5 sequence (whole entry): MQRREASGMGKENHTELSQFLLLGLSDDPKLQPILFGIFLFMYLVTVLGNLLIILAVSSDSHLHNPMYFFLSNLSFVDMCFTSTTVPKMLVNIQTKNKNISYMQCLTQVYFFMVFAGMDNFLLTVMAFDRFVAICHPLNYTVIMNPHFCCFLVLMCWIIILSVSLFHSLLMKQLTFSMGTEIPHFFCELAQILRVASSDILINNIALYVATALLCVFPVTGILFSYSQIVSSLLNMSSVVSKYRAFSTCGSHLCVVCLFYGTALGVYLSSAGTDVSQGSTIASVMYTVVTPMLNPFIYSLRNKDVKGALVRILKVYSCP
Summary of the method: as §1

UniProt E9PZ66 = target: T6, UniProt E9PZ66
T6 sequence (whole entry): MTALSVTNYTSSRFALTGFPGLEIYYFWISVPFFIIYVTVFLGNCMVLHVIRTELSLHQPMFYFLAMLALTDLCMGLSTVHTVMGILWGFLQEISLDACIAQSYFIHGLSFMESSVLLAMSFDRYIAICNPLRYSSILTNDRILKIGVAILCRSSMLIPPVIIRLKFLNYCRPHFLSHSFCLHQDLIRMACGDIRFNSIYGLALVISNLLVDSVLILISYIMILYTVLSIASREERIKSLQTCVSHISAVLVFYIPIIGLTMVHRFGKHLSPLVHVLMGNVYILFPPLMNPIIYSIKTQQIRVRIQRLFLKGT
Summary of the method: as §1

UniProt E9Q4X7 = target: T7, UniProt E9Q4X7
T7 sequence (whole entry): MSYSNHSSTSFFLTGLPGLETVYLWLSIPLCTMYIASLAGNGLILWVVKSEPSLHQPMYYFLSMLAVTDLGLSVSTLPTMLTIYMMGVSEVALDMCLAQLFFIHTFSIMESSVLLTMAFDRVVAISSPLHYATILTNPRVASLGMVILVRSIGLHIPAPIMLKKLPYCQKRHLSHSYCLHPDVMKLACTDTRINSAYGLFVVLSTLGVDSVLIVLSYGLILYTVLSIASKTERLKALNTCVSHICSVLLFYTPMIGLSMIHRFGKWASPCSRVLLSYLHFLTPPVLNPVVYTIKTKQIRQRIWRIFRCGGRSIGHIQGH
Summary of the method: as §1

UniProt E9Q546 = target: T8, UniProt E9Q546
T8 sequence (whole entry): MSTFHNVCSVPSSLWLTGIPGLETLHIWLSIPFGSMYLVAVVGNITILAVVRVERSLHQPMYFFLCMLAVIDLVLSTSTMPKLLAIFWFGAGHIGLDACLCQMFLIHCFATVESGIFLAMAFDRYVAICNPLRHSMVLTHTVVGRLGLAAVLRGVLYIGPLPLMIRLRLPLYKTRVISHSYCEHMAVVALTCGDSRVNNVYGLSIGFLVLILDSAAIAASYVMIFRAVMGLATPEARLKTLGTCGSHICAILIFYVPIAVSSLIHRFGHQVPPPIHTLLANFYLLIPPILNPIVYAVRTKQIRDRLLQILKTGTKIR
Summary of the method: as §1

UniProt E9Q6Z7 = target: T9, UniProt E9Q6Z7
T9 sequence (whole entry): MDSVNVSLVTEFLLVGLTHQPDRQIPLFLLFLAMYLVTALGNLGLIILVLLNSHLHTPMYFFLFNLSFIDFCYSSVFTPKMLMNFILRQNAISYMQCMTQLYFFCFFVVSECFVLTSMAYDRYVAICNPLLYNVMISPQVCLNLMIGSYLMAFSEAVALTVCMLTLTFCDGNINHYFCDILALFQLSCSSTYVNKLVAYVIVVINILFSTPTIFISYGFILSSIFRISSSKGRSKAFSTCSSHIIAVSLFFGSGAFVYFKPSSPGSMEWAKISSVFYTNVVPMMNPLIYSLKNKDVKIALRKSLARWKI
Summary of the method: as §1

UniProt K7N609 = target: T10, UniProt K7N609
T10 sequence (whole entry): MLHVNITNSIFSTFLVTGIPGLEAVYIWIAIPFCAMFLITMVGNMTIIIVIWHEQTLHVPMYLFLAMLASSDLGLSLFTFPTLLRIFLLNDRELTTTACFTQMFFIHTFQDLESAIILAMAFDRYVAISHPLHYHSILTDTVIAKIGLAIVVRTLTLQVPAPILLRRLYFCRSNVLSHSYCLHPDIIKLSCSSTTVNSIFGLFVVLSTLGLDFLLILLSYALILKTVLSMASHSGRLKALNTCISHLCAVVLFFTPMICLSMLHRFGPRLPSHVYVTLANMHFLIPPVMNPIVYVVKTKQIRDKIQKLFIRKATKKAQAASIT
Summary of the method: as §1

UniProt E9PX47 = target: T11, UniProt E9PX47
T11 sequence (whole entry): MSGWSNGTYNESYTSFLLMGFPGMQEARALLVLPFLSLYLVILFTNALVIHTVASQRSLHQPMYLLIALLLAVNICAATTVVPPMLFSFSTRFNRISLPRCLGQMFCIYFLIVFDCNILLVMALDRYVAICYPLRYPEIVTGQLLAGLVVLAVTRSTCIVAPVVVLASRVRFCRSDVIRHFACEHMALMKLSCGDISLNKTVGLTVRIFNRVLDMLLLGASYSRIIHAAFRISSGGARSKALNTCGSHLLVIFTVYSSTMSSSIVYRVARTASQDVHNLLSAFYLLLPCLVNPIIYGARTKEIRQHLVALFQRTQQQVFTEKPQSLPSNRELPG
Summary of the method: as §1

UniProt E9PXN3 = target: T12, UniProt E9PXN3
T12 sequence (whole entry): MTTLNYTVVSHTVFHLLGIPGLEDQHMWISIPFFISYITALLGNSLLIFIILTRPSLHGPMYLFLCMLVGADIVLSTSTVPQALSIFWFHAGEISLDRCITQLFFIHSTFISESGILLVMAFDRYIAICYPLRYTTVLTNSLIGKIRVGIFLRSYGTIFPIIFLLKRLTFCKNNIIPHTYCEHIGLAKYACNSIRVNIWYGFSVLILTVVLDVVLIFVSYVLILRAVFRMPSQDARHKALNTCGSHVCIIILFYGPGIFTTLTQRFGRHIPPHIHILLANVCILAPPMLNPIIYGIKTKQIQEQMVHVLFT
Summary of the method: as §1

UniProt A2AVA9 = target: UniProt A2AVA9
Summary of the method: as §1

UniProt A2AVC3 = target: UniProt A2AVC3
Summary of the method: as §1

UniProt E9PXH6 = target: UniProt E9PXH6
Summary of the method: as §1

UniProt E9Q891 = target: UniProt E9Q891
Summary of the method: as §1

UniProt K7N5T5 = target: UniProt K7N5T5
Summary of the method: as §1

UniProt E9Q891, sequence (E9Q891 as listed by the source): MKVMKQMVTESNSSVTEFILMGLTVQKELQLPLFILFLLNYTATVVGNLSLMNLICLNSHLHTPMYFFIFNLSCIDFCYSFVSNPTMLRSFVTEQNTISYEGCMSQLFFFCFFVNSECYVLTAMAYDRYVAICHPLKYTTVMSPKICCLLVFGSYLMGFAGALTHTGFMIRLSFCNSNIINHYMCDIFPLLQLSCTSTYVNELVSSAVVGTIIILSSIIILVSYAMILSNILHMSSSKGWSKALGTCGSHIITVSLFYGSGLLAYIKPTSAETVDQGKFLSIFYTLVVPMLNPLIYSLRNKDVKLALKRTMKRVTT
UniProt E9PXH6, sequence (E9PXH6 as listed by the source): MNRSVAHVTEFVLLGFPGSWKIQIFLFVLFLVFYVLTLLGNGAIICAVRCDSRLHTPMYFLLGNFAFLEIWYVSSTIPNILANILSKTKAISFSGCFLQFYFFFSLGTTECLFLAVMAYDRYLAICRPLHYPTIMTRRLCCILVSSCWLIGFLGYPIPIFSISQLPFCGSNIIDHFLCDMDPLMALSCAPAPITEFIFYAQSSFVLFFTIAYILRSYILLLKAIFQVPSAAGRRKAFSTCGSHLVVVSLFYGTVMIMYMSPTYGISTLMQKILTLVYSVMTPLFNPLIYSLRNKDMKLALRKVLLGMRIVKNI
UniProt K7N5T5, sequence (K7N5T5 as listed by the source): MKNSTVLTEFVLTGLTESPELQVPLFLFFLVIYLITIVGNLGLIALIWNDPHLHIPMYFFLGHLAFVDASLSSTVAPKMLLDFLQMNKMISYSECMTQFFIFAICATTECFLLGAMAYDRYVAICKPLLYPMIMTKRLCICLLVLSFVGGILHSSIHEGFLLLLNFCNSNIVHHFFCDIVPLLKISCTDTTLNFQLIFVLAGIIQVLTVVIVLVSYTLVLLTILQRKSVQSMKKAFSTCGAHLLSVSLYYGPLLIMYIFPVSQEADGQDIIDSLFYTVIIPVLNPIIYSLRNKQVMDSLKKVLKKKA
UniProt A2AVC3, sequence (A2AVC3 as listed by the source): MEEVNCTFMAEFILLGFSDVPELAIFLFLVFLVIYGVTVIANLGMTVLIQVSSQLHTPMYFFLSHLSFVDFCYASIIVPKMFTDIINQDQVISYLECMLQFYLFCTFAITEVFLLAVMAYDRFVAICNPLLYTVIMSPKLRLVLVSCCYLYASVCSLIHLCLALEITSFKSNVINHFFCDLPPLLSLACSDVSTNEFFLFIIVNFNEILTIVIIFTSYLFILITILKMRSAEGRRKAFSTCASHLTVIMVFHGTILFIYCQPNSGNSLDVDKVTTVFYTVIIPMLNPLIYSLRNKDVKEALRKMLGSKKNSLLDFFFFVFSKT
UniProt A2AVA9, sequence (A2AVA9 as listed by the source): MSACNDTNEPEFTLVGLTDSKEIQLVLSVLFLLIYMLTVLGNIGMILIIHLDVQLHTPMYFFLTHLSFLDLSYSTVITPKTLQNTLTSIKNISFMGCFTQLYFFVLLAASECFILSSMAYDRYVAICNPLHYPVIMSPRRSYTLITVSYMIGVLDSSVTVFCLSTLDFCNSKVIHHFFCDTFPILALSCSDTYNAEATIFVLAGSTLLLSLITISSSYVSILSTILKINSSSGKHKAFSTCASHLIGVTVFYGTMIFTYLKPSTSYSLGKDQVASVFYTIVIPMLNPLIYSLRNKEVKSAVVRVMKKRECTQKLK

Row | SMILES | odorant receptor agonist call (UniProt A2ATE5) | odorant receptor agonist call (UniProt A2AVB0) | odorant receptor agonist call (UniProt A2AVB5) | odorant receptor agonist call (UniProt B2RVX8) | odorant receptor agonist call (UniProt E9PVX1) | odorant receptor agonist call (UniProt E9PZ66) | odorant receptor agonist call (UniProt E9Q4X7) | odorant receptor agonist call (UniProt E9Q546) | odorant receptor agonist call (UniProt E9Q6Z7) | odorant receptor agonist call (UniProt K7N609) | odorant receptor agonist call (UniProt E9PX47) | odorant receptor agonist call (UniProt E9PXN3) | odorant receptor agonist call (UniProt A2AVA9) | odorant receptor agonist call (UniProt A2AVC3) | odorant receptor agonist call (UniProt E9PXH6) | odorant receptor agonist call (UniProt E9Q891) | odorant receptor agonist call (UniProt K7N5T5)
1 | CC(=O)OCc1ccccc1 | inactive | inactive | inactive | inactive | inactive | inactive | inactive | inactive | inactive | inactive |  |  |  |  |  |  | 
2 | C=CCOC(=O)CCCCCC | inactive | inactive | inactive | inactive | inactive | inactive | inactive | inactive | inactive | inactive |  |  |  |  |  |  | 
3 | CCCC(=O)C(C)=O | inactive | inactive | inactive | inactive | inactive | inactive | inactive | inactive | inactive | inactive |  |  |  |  |  |  | 
4 | CCCCCCCCCC(=O)[O-].[H+] | inactive | inactive | inactive | inactive | inactive | inactive | inactive | active | inactive | inactive | inactive |  |  |  |  |  | 
5 | CCCCCC=O | inactive | inactive | inactive | inactive | inactive | inactive | inactive | inactive | inactive | inactive |  |  |  |  |  |  | 
6 | CCCCC(C)=O | inactive | inactive | inactive | inactive | inactive | inactive | inactive | inactive | inactive | inactive |  |  |  |  |  |  | 
7 | CC(=O)Oc1ccccc1 | inactive | inactive | inactive | inactive | inactive | inactive | inactive | inactive | inactive | inactive |  |  |  |  |  |  | 
8 | CCCCCCO | inactive | inactive | inactive | inactive | inactive | inactive | inactive | inactive | inactive | inactive | inactive | inactive |  |  |  |  | 
9 | CCCCCCCC(C)=O | inactive | inactive | inactive | inactive | inactive | inactive | inactive | inactive | inactive | inactive |  |  |  |  |  |  | 
10 | O=C1Cc2ccccc2O1 | inactive | inactive | inactive | inactive | inactive | inactive | inactive | inactive | inactive | inactive |  |  |  |  |  |  | 
11 | CCCCCOC(=O)CCCCC | inactive | inactive | inactive | inactive | inactive | inactive | inactive | inactive | inactive | inactive |  |  |  |  |  |  | 
12 | O=C1CCOc2ccccc21 | inactive | inactive | active | inactive | inactive | inactive | inactive | inactive | inactive | inactive |  |  | active | inactive | active | active | inactive
